The target in data set [1] is T1, human FABP1 (Homo sapiens, UniProt P07148).
T1 sequence (P07148 1-127): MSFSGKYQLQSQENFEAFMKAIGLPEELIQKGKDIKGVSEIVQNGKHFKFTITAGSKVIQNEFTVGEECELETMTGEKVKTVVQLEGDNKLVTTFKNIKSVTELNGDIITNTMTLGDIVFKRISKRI
The experiment in a line: DAUDA displacement assay of cannabinoid binding to FABP1. The essentials: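 Purified human FABP1, protein quantified by BCA and held on ice in gel filtration buffer with 0.5 mM DTT, titrated with test cannabinoid displacing DAUDA. Fluorescence spectra scanned at 600 nm/min, PMT 800 V. Bound-DAUDA signal extracted by singular value decomposition. Kd from ternary binding model fit; EC50 from three-parameter dose-response fit. Mean ± SD, three days, ≥2 protein batches.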

Data set [2] relates to human liver microsomes from six individual liver donors. It counts as in vitro ADME. Conditions: for inhibition of M3 formation in donor HL-109: HL-109: low CYP2C19 activity, high CYP3A activity, no CYP3A5 expression. In a few lines:
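HLMs from six donors (2 CYP3A5 expressors, 4 non-expressors), 1 mg/mL, were preincubated 10 min with 0.5 μM CYP3cide plus 1 mM NADPH, with a methanol vehicle control. They were diluted 40-fold to 0.025 mg/mL in buffer with 1 mM NADPH, then 2 μM THC was added. Reactions ran 2 min before quench and LC-MS/MS. % activity remaining was normalised to vehicle, in duplicate.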

The nature of data set [3]: THC unbound fraction in incubations with recombinant CYPs. It counts as in vitro ADME. Conditions: human, recombinant CYP3A4 microsomes (Supersomes), pH 7.4. The essentials:
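Magnetic silica beads (50 μL), washed three times, were pre-equilibrated 30 min on ice with recombinant CYP at incubation protein concentration in 0.2 mL buffer. THC was added at each nominal kinetic concentration and incubated 30 min at 37 °C with shaking, then cooled 5 min at room temperature. Total and supernatant THC were measured by LC-MS/MS; fu = Cfree/Ctotal.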

Data set [4] relates to HLMs and recombinant CYP2C9. The following applies: cited from earlier work; for Km: in HLM.
The test system of data set [5] is recombinant CYP2C19. The data set can be described thus: THC incubations with recombinant CYP2C19 in the presence and absence of FABP1. It counts as in vitro ADME, human. The essentials: (§1)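 Recombinant CYP2C19 (Supersomes) at 1 nM (0.013 mg/mL microsomal protein), with nominal THC 0.02–1.0 μM, ±20 μM FABP1 added before 5 min preincubation at 37 °C. Started with 1 mM NADPH, 2 min, with a no-NADPH control, then quench and LC-MS/MS. Matched ±FABP1 pairs. Michaelis-Menten fits against free THC from bead measurements, with a mass-balance calculation when FABP1 was present. Replicates on separate days.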

Data set [6] has as its system CYP2C19. Described as above. It counts as in vitro ADME, human. The following applies: human. In a few lines: as §1
A short description of data set [7]: THC unbound fraction in human liver microsome incubations. It counts as in vitro ADME. The following applies: pooled liver microsomes, pH 7.4. In a few lines: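 Magnetic silica beads (200 μL), washed three times, were pre-equilibrated 30 min on ice with HLM protein at incubation concentration in 0.5 mL buffer. THC was added at each nominal kinetic concentration and incubated 30 min at 37 °C with shaking, then cooled 5 min. Total and supernatant samples were quenched and measured by LC-MS/MS; fu = Cfree/Ctotal.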

The conditions of data set [8]: cited from earlier work.
The target of data set [9] is T1, human FABP1. Conditions: read-out: Kd previously reported; cited from earlier work.
The conditions of data set [10]: cited from earlier work. The source holds these as a separate data set.
The subject of data set [11] is pooled human liver microsomes. The data set can be described thus: Kinetics of THC metabolite formation in pooled human liver microsomes. It counts as in vitro ADME. The following applies: pooled HLMs 0.1 mg/mL; mean ± SD, 3 days. The essentials:
(§2)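 Pooled HLMs at 0.1 mg/mL with nominal THC 0.05–5 μM in 100 mM potassium phosphate pH 7.4. After 5 min preincubation at 37 °C, 1 mM NADPH was added and reactions ran 2 min, within time linearity. Quench was acetonitrile/1% formic acid with 11-OH-THC-d3, then LC-MS/MS. Michaelis-Menten fits used bead-measured free THC; linear fits gave CLint,u where saturation was absent. Three days, duplicates.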

Assay in data set [12]: as above
It counts as in vitro ADME. The following applies: human, pooled human liver microsomes, pooled HLMs 0.1 mg/mL. The essentials: as §2

Data set [13] relates to recombinant CYP3A4. The data set can be described thus: THC incubations with recombinant CYP3A4 in the presence and absence of FABP1. It counts as in vitro ADME, human. The essentials: (§3)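 Recombinant CYP3A4 (Supersomes) at 0.625 nM (0.004 mg/mL microsomal protein), with seven nominal THC concentrations of 0.156–3.75 μM, ±20 μM FABP1 added before 5 min preincubation at 37 °C. Started with 1 mM NADPH, 1 min, with a no-NADPH control, then LC-MS/MS. M4 data were fitted to an allosteric sigmoidal model (K0.5, h); other metabolites used Michaelis-Menten fits, against free THC; matched pairs.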

The subject of data set [14] is CYP3A4. The description is as above. It counts as in vitro ADME, human. The following applies: human. In a few lines: as §3
Data set [15] deals with human liver microsomes from three individual donors. The experiment in a line: Impact of FABP1 on THC metabolism in HLMs from individual donors. It counts as in vitro ADME. Conditions: HLM incubations.
Data set [16] has as its system recombinant CYP2C9. The experiment in a line: THC incubations with recombinant CYP2C9 in the presence and absence of FABP1. It counts as in vitro ADME, human. Conditions: recombinant CYP2C9, absence of FABP1. In a few lines: (§4)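 Recombinant CYP2C9 (Supersomes) at 1 nM (0.0016 mg/mL microsomal protein), with seven nominal THC concentrations of 10–640 nM in pH 7.4 phosphate buffer, ±20 μM FABP1 added before 5 min preincubation at 37 °C. Started with 1 mM NADPH, 1 min, with a no-NADPH control. Quench was acetonitrile/formic acid with 11-OH-THC-d3, then LC-MS/MS. Km,u and kcat came from Michaelis-Menten fits against free THC; matched pairs, separate days.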

Data set [17] has as its system CYP2C9. The data set is described as above. It counts as in vitro ADME, human. Conditions: human. The essentials:
as §4

For data set [18], the system named is recombinant CYPs. The experiment in a line: THC metabolite formation by a panel of recombinant CYPs. It counts as in vitro ADME, human. The following applies: 10 μM THC. The essentials: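 Individual recombinant CYPs (10 pmol/mL) across a twelve-enzyme panel were preincubated 5 min at 37 °C with 10 μM THC in 100 mM potassium phosphate pH 7.4. Reactions were started with 1 mM NADPH and ran 15 min, then were quenched with acetonitrile/1% formic acid containing 11-OH-THC-d3 and analysed by LC-MS/MS. Relative formation was the metabolite/internal-standard peak-area ratio; peaks below S/N 5 were not quantified.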

Setting [19] is: THC depletion, 500 nM nominal, 0.2% BSA.
The mark [20] stands for this setting: recombinant CYP3A4, absence of FABP1, allosteric sigmoidal model.

Each structure is given as a SMILES string. Where “and” joins values, the source holds several entries; their conditions need not be identical. Equal values may be shown once. Read-outs that look alike come from different tables or passages of the source.

In data set [1], `CCCCC/C=C\C/C=C\C/C=C\C/C=C\CCCC(=O)NCCO` [AEA, anandamide] registered an EC50 of 310 ± 140 nM.

`C=C(C)[C@@H]1CCC(C)=C[C@H]1c1c(O)cc(CCCCC)cc1O` [CBD, cannabidiol] registered an EC50 in data set [1] of 920 ± 70 nM.

Take `CCCCC/C=C\C/C=C\C/C=C\C/C=C\CCCC(=O)OC(CO)CO` [2AG, 2-arachidonoylglycerol]: in [1], the EC50 worked out at 180 ± 20 nM and the Kd came out at 60 ± 40 nM.

On to `CCC1(c2ccccc2)NC(=O)N(Cc2ccccc2)C1=O` (single isomer, unassigned; (+)) [Benzylnirvanol, (+)-N-3-benzylnirvanol], for which the “inhibition of M3 formation in donor HL-109” value in [2] is listed as “no impact”.

As for `Cc1ccc(-c2c(-c3nn(C)c4ncnc(N5CC[C@H](N6CCCCC6)C5)c34)cnn2C)cc1` [CYP3cide], in data set [2] (CYP3cide 0.5 μM), the “inhibition of M4 formation in donors without CYP3A5 expression” value is recorded as around 100%. For the same compound, the “inhibition of M3 formation in donor HL-109” value in data set [2] is recorded as around 100%.

As for `CCCCCc1cc(O)c2c(c1)OC(C)(C)[C@@H]1CCC(C)=C[C@@H]21` [THC, Δ9-tetrahydrocannabinol], the fraction unbound at 30 min came to 0.15 ± 0.02 in data set [3] and 0.015 ± 0.001 in [7]. In addition, in data set [4] (setting [19]), the “THC metabolic clearance in pooled HLMs assigned to CYP2C9” value is 91% and > 90%. In addition, the “THC metabolic clearance in pooled HLMs assigned to CYP2D6” value in data set [4] (setting [19]) is listed as 9%. Moreover, the Km was 8 nM in [4] (read-out: unbound Km (Km,u) for 11-OH-formation); 7 nM in data set [4] (read-out: unbound Km (Km,u) for THC depletion); 0.77 ± 0.16 nM in data set [16] (read-out: Km,u −FABP1, 11-OH-THC formation). In data set [1], this compound showed an EC50 of 220 ± 130 nM. Also, the “kcat + FABP1, 11-OH-THC formation” value in [5] (recombinant CYP2C19, 20 μM FABP1) was determined as 0.133 ± 0.0333 s⁻¹. The “kcat −FABP1, 11-OH-THC formation” value in data set [5] (recombinant CYP2C19, absence of FABP1) was 0.233 s⁻¹ and 0.233 ± 0.0113 s⁻¹; in data set [16], 0.2 s⁻¹ and 0.2 ± 0.0145 s⁻¹. Further, the Km at 2 min in data set [6] (recombinant CYP2C19 (Supersomes) with 20 μM FABP1, Km,u + FABP1, 11-OH-THC formation, recombinant CYP2C19, 20 μM FABP1) was 5.2 ± 0.64 nM; in [6] (recombinant CYP2C19 (Supersomes) with 20 μM FABP1, Km,u + FABP1, M3 formation, recombinant CYP2C19, 20 μM FABP1), 4.7 ± 0.72 nM; in data set [6] (recombinant CYP2C19 (Supersomes), Km,u −FABP1, 11-OH-THC formation, recombinant CYP2C19, absence of FABP1), 2.2 nM; in [6] (recombinant CYP2C19 (Supersomes), Km,u −FABP1, M3 formation, recombinant CYP2C19, absence of FABP1), 2.2 nM; in [12] (Km,unbound of M2 formation, free THC concentrations), above 45 nM; in data set [12] (Km,unbound of M3 formation, free THC concentrations) it was above 45 nM. The Km at 2 min in [12] (Km,unbound of M4 formation, no saturation, linear) is above 45 nM. Further, the “blood to plasma ratio” value in data set [8] is on record as 0.67. The “plasma protein binding fu” value in data set [8] (plasma) is 0.01. In data set [9], the Kd was 2900 nM. In addition, the “dose recovered in urine and feces” value in data set [10] (after iv administration) is “less than 1%”. Besides, the “THC exposure (AUC) in CYP2C9*3/*3 carriers compared to CYP2C9*1/*1 carriers” value in data set [10] (after oral dosing) is listed as 3 fold. Further, in data set [10], the hepatic extraction ratio entry is on record as “around 0.8”. The “increase of AUC of THC when co-administered with ketoconazole” value in [10] is reported as ~ 80%. For the same compound, the “contribution of CYP2C9 to THC clearance (fraction metabolized)” value in data set [10] (estimated from AUC in CYP2C9 genotypes) is recorded as “about 70%”. For the same compound, the “THC exposure on co-administration of rifampicin” value in [10] (oral dosing of THC) was “decreases THC exposure”. Moreover, in data set [11], the “Vmax of 11-OH-THC formation” value is on record as 521 ± 53 pmol/min/mg HLM. Moreover, the “M3 formation by recombinant CYP3A4 in the presence of FABP1” value in data set [13] (20 μM FABP1) is on record as “completely abolished”. For the same compound, the “K0.5,u −FABP1, M4 formation” value in data set [13] (setting [20]) was determined as 43 ± 25 nM. Further, the “hill slope (h), M4 formation” value in data set [13] (setting [20]) was determined as 1.4 ± 0.5. In addition, the Km at 1 min in data set [14] (recombinant CYP3A4 (Supersomes) with 20 μM FABP1, Km,u + FABP1, M2 formation, recombinant CYP3A4, 20 μM FABP1) is above 20 nM; in data set [14] (recombinant CYP3A4 (Supersomes) with 20 μM FABP1, Km,u + FABP1, M4 formation, recombinant CYP3A4, 20 μM FABP1), above 20 nM; in [14] (recombinant CYP3A4 (Supersomes), Km,u of the other three major metabolites, formed mainly by recombinant CYP3A4/5), above 10 nM; in data set [14] (recombinant CYP3A4 (Supersomes), Km,u −FABP1, M2 formation, recombinant CYP3A4, absence of FABP1), 29 ± 19 nM; in data set [14] (recombinant CYP3A4 (Supersomes), Km,u −FABP1, M3 formation, recombinant CYP3A4, absence of FABP1), 18 ± 13 nM; in data set [17] (recombinant CYP2C9 (Supersomes) with 20 μM FABP1, Km,u + FABP1, 11-OH-THC formation, recombinant CYP2C9, 20 μM FABP1), above 20 nM. Besides, in data set [17] (recombinant CYP2C9 (Supersomes), Km,u −FABP1, 11-OH-THC formation, recombinant CYP2C9, absence of FABP1), the Km at 1 min is 0.8 nM. Further, the “decrease in free concentrations of THC by FABP1 binding” value in data set [15] (2 μM THC, 20 μM FABP1 vs absence) was 86%. The “free THC in the absence of FABP1” value in data set [15] (2 μM nominal THC) came to 14 nM. Moreover, in [15] (2 μM nominal THC, 20 μM FABP1), the “free THC in the presence of FABP1” value worked out at 2 nM. Moreover, in data set [18], the “velocity of 11-OH-THC formation by CYP2C9 and CYP2C19 relative to CYP2D6” value is reported as ~ 3 fold. Also, the “velocity of 11-OH-THC formation by CYP2C9 and CYP2C19 relative to other CYPs” value in [18] was above 10 fold.
